Experimental data taken from ChEMBL document CHEMBL5154895, “Mechanistic Studies and In Vivo Efficacy of an Oxadiazole-Containing Antibiotic” (J Med Chem, 2022).
≈ marks a conversion by molar mass, not a printed value. Calls of active or inactive are those of the source. No cut-off for these calls is given here.

Legend:
[1] = Toxicity in Balb/c mouse infected with methicillin-resistant Staphylococcus aureus USA300 assessed as chronic inflammatory response administered topically twice daily 2 days post infection and measured after 5 days post compound treatment by H and E staining based histopathological analysis; conditions: in vivo, topical_or_ocular, 120 h, time 5 day
In short: (§1)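 MRSA USA300-infected punch wounds in mice, n=5. Topical 2% agent or petroleum jelly vehicle twice daily from day 2 for 5 days. The left wound was formalin-fixed, cut into 4-μm sections and H&E-stained. Whole slides were scanned and assessed by a board-certified veterinary pathologist for necrosis, inflammation, haemorrhage and related features.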

Staphylococcus aureus [2] = assay: Downregulation of oxidoreductase protein expression in Staphylococcus aureus measured after 2 hrs by LC-MS/MS analysis; format: functional
In short: (§2)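 S. aureus ATCC 25923 at OD600 0.6 exposed to compound or DMSO control for 2 h at 37°C, normalized to OD600 1.1 and PBS-washed. Cells were pressure-cycling lysed in 100 mM ammonium bicarbonate, and 50 μg protein was acetone-precipitated, reduced and alkylated, then Trypsin/Lys-C digested and C18-desalted. About 1 μg peptides went to LC-MS/MS. Label-free quantitation kept proteins present in all 3 samples, filtered at p <0.05.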

Staphylococcus aureus [3] = assay: Antibacterial activity against methicillin-resistant Staphylococcus aureus NRS384 assessed as inhibition of bacterial growth incubated for 18 to 20 hrs by broth microdilution method; format: functional; conditions: time 18-20 hrs
In short: (§3)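 Broth microdilution per CLSI. Inoculum was set to 0.5 McFarland and diluted in CAMHB to about 5×10^5 CFU/mL. Serial dilutions of agent were incubated aerobically at 37 °C for 18–20 h. MIC was read visually as the lowest concentration with complete growth inhibition.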

Staphylococcus aureus [4] = assay: Downregulation of DNA-binding response regulator protein expression in Staphylococcus aureus measured after 2 hrs by LC-MS/MS analysis; format: functional
In short: (§4)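 S. aureus ATCC 25923 at OD600 0.6 was treated with compound or DMSO for 2 h at 37 °C, normalised to OD600 1.1, and washed in PBS. Cells were pressure-lysed in 100 mM ammonium bicarbonate, then acetone-precipitated, reduced with DTT, alkylated with iodoacetamide, and digested with trypsin/Lys-C. Peptides were desalted and run on LC-MS/MS. Label-free quantitation used proteins present in all 3 samples, filtered at p<0.05 against DMSO.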

Streptococcus pyogenes = assay: Antibacterial activity against Streptococcus pyogenes MGAS 1882 assessed as inhibition of bacterial growth incubated for 18 to 20 hrs by broth microdilution method; format: functional; conditions: time 18-20 hrs
In short: (§5)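 Broth microdilution with a 0.5 McFarland inoculum diluted in tryptic soy broth to about 5 × 10^5 CFU/mL. Serial compound dilutions incubated aerobically at 37° C for 18–20 hours. MIC read visually as the lowest concentration with no growth.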

[5] = Toxicity in Balb/c mouse infected with methicillin-resistant Staphylococcus aureus USA300 assessed as necrosis administered topically twice daily 2 days post infection and measured after 5 days post compound treatment by H and E staining based histopathological analysis; conditions: in vivo, topical_or_ocular, 120 h, time 5 day; in short: as §1
Staphylococcus aureus [6] = assay: Upregulation of DUF4930 domain-containing protein expression in Staphylococcus aureus measured after 2 hrs by LC-MS/MS analysis; format: functional; in short: as §2
[7] = Toxicity in Balb/c mouse infected with methicillin-resistant Staphylococcus aureus USA300 assessed as hemorrhage administered topically twice daily 2 days post infection and measured after 5 days post compound treatment by H and E staining based histopathological analysis; conditions: in vivo, topical_or_ocular, 120 h, time 5 day; in short: as §1
Staphylococcus aureus [8] = assay: Downregulation of PyrF protein expression in Staphylococcus aureus assessed as log2 of fold change in protein level measured after 2 hrs by LC-MS/MS analysis relative to control; format: functional; in short: as §4
[9] = In vivo antibacterial activity against methicillin-resistant Staphylococcus aureus USA300 infected in Balb/c mouse model assessed as reduction in bacterial infection in skin wounds administered topically twice daily 2 days post infection and measured after 5 days post compound treatment by CFU counting; parameters: scale not given: the % may be the effect or the level left; conditions: time 5 day
Staphylococcus aureus [10] = assay: Upregulation of CHAP domain-containing protein expression in Staphylococcus aureus measured after 2 hrs by LC-MS/MS analysis; format: functional; in short: as §2
Staphylococcus aureus [11] = assay: Downregulation of sodium ABC transporter permease protein expression in Staphylococcus aureus measured after 2 hrs by LC-MS/MS analysis; format: functional; in short: as §2
Staphylococcus aureus [12] = assay: Downregulation of CarB protein expression in Staphylococcus aureus assessed as log2 of fold change in protein level measured after 2 hrs by LC-MS/MS analysis relative to control; format: functional; in short: as §4
Staphylococcus aureus [13] = assay: Downregulation of nucleoside permease protein expression in Staphylococcus aureus measured after 2 hrs by LC-MS/MS analysis; format: functional; in short: as §2
Staphylococcus aureus [14] = assay: Antibacterial activity against vancomycin-resistant Staphylococcus aureus 10 assessed as inhibition of bacterial growth incubated for 18 to 20 hrs by broth microdilution method; format: functional; conditions: time 18-20 hrs; in short: as §3
Staphylococcus aureus [15] = assay: Downregulation of AdhE protein expression in Staphylococcus aureus assessed as log2 of fold change in protein level measured after 2 hrs by LC-MS/MS analysis relative to control; format: functional; in short: as §4
Staphylococcus aureus [16] = assay: Upregulation of heme uptake system protein IsdE expression in Staphylococcus aureus measured after 2 hrs by LC-MS/MS analysis; format: functional; in short: as §2
Staphylococcus aureus [17] = assay: Upregulation of zinc ABC transporter ATP-binding protein expression in Staphylococcus aureus measured after 2 hrs by LC-MS/MS analysis; format: functional; in short: as §2
Staphylococcus aureus [18] = assay: Downregulation of SarR protein expression in Staphylococcus aureus assessed as log2 of fold change in protein level measured after 2 hrs by LC-MS/MS analysis relative to control; format: functional; in short: as §4
Staphylococcus aureus [19] = assay: Downregulation of EssB protein expression in Staphylococcus aureus assessed as log2 of fold change in protein level measured after 2 hrs by LC-MS/MS analysis relative to control; format: functional; in short: as §4
Staphylococcus aureus [20] = assay: Downregulation of 50S rRNA methyltransferase protein expression in Staphylococcus aureus measured after 2 hrs by LC-MS/MS analysis; format: functional; in short: as §4
Staphylococcus aureus [21] = assay: Downregulation of membrane protein expression in Staphylococcus aureus measured after 2 hrs by LC-MS/MS analysis; format: functional; in short: as §2
Staphylococcus aureus [22] = assay: Downregulation of protein EssC expression in Staphylococcus aureus measured after 2 hrs by LC-MS/MS analysis; format: functional; in short: as §2
Staphylococcus aureus [23] = assay: Antibacterial activity against methicillin-resistant Staphylococcus aureus NRS 385 assessed as inhibition of bacterial growth incubated for 18 to 20 hrs by broth microdilution method; format: functional; conditions: time 18-20 hrs; in short: as §3
Listeria monocytogenes = assay: Antibacterial activity against Listeria monocytogenes ATCC 19111 assessed as inhibition of bacterial growth incubated for 18 to 20 hrs by broth microdilution method; format: functional; conditions: time 18-20 hrs; in short: as §5
Staphylococcus aureus [24] = assay: Inhibition of Glc2-DAG in Staphylococcus aureus ATCC 25923 assessed as reduction in alpha-naphthol at 0.25 to 2 ug/ml measured after 5 hrs by thin layer chromatography; conditions: dose 0.25-2 µg/ml
In short: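 Cells were normalized to OD600 0.9 and washed in 0.1 M sodium acetate pH 4.7. Lipids were Bligh-Dyer extracted and dried under nitrogen, then run on TLC with α-naphthol/sulfuric acid staining. The stained band was identified as Glc2-DAG by MALDI-TOF.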

[25] = test system: Staphylococcus epidermidis; assay: Antibacterial activity against Staphylococcus epidermidis NRS 101 assessed as inhibition of bacterial growth incubated for 18 to 20 hrs by broth microdilution method; format: functional; conditions: time 18-20 hrs
In short: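 Broth microdilution per CLSI. Inoculum at 0.5 McFarland, diluted in cation-adjusted Mueller Hinton broth to about 5 × 10^5 CFU/mL. Serial compound dilutions incubated aerobically at 37° C for 18–20 hours. MIC taken as the lowest concentration completely inhibiting visible growth.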

CC1CC(C)CN(S(=O)(=O)c2ccc(C(=O)Nc3nnc(-c4ccc(C(F)(F)F)cc4)o3)cc2)C1 (configuration not stated)
Activity [1]: Toxic
Activity (Staphylococcus aureus [2]): Active
MIC (Staphylococcus aureus [3]): 0.25 µg/mL (≈ 0.492 µM)
Activity (Staphylococcus aureus [4]): Active
MIC (Streptococcus pyogenes): 0.06 µg/mL (≈ 0.118 µM)
Activity [5]: Toxic
Activity (Staphylococcus aureus [6]): Active
Activity [7]: Toxic
log2FC (Staphylococcus aureus [8]): -2.2
Activity [9]: 93.8%
Activity (Staphylococcus aureus [10]): Active
Activity (Staphylococcus aureus [11]): Active
log2FC (Staphylococcus aureus [12]): -2
Activity (Staphylococcus aureus [13]): Active
MIC (Staphylococcus aureus [14]): 0.25 µg/mL (≈ 0.492 µM)
log2FC (Staphylococcus aureus [15]): -2.5
Activity (Staphylococcus aureus [16]): Active
Activity (Staphylococcus aureus [17]): Active
log2FC (Staphylococcus aureus [18]): -2
log2FC (Staphylococcus aureus [19]): -3.3
Activity (Staphylococcus aureus [20]): Active
Activity (Staphylococcus aureus [21]): Active
Activity (Staphylococcus aureus [22]): Active
MIC (Staphylococcus aureus [23]): 0.25 µg/mL (≈ 0.492 µM)
MIC (Listeria monocytogenes): 0.06 µg/mL (≈ 0.118 µM)
inhibition (Staphylococcus aureus [24]): Active
MIC [25]: 0.25 µg/mL (≈ 0.492 µM)
